Assay [1] addresses T1, MAP kinase-activated protein kinase 5 (Homo sapiens) (UniProt Q8IW41).
T1 sequence (whole entry): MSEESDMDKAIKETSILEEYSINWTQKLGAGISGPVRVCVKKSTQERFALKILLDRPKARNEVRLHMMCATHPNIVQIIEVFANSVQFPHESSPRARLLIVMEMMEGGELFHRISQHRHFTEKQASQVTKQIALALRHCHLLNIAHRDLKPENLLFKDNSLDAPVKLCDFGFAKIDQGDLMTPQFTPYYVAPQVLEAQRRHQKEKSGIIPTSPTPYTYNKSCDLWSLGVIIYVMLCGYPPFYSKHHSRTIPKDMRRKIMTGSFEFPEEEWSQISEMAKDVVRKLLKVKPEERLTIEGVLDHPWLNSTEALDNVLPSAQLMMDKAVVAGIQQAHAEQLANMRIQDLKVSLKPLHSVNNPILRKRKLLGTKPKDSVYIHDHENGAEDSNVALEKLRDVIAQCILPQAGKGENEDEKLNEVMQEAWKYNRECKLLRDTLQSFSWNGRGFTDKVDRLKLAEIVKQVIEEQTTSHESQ
Description: Inhibition of PRAK assessed as residual enzyme activity at 10 uM relative to untreated control.

Assay [2] concerns the target T2, Serine/threonine-protein kinase D1 (Homo sapiens) (UniProt Q15139).
T2 sequence (whole entry): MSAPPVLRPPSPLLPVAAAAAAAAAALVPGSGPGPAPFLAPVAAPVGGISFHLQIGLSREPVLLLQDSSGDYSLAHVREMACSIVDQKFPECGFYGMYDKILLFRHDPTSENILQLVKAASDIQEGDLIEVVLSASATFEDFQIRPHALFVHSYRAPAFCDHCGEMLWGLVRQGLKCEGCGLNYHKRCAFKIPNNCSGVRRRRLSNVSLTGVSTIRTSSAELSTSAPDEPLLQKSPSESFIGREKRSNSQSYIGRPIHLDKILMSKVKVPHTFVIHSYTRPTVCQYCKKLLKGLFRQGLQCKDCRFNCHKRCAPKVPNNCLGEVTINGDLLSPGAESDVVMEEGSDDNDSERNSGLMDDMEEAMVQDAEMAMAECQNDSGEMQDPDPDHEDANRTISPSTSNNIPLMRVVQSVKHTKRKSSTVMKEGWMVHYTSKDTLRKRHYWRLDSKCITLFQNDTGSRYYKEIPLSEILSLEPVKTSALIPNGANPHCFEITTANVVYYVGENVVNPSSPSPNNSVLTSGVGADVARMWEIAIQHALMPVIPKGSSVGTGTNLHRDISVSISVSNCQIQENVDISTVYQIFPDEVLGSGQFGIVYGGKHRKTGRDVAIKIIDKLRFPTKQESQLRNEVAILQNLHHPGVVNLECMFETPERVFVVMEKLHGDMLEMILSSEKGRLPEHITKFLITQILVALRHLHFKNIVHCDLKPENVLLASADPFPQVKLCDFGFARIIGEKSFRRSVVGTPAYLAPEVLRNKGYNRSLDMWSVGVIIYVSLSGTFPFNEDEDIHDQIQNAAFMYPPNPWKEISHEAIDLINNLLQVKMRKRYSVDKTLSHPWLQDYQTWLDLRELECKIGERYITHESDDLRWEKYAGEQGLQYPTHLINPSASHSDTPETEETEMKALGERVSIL
Description: Inhibition of PKD1 assessed as residual enzyme activity at 10 uM relative to untreated control.

Assay [3] addresses MAP kinase-interacting serine/threonine-protein kinase 1 (Homo sapiens) (UniProt Q9BUB5). In words: Inhibition of MNK1 assessed as residual enzyme activity at 10 uM relative to untreated control. The method in brief:
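Assayed with [γ-33P]ATP at 50 µM and 10 mM Mg acetate in 50 mM Tris/HCl pH 7.5, 0.1 mM EGTA, 0.1% 2-mercaptoethanol, 30 min, 21 °C. Phosphoric acid stop, P81 filter capture. ERK2 and Lck are mouse; AMPK is rat. 10 µM compound; % activity remaining relative to control without inhibitor, duplicates.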

For assay [4], the target named is T3, Serine/threonine-protein kinase Chk1 (Homo sapiens) (UniProt O14757).
T3 sequence (whole entry): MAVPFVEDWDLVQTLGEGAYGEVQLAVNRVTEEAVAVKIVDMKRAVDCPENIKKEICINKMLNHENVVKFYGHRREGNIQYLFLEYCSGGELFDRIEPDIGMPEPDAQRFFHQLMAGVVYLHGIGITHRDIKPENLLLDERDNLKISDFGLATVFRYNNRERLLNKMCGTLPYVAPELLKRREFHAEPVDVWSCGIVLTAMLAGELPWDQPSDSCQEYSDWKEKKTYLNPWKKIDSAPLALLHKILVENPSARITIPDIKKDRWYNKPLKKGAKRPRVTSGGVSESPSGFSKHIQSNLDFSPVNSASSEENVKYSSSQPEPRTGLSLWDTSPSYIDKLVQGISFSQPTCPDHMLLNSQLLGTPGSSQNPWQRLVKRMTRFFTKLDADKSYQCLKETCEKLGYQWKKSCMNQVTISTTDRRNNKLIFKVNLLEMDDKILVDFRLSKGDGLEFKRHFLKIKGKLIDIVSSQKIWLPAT
In words: Inhibition of CHK1 assessed as residual enzyme activity at 10 uM relative to untreated control. The method in brief:
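Kinases of human origin, except CK1δ, which is rat. Run in 50 mM Tris/HCl pH 7.5, 0.1 mM EGTA, 0.1% 2-mercaptoethanol and 10 mM Mg acetate, with [γ-33P]ATP at 20 µM, 30 min at 21 °C. Acid-stopped and captured on P81 filters. Compound tested at 10 µM; residual % of uninhibited control, duplicate determinations.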

In assay [5] the target is Mitogen-activated protein kinase 14 (Homo sapiens) (UniProt Q16539). Description: Inhibition of p38alpha assessed as residual enzyme activity at 10 uM relative to untreated control. The method in brief: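 p38γ and p38δ MAPK run at 5 µM [γ-33P]ATP, and p38α at 50 µM, each with 10 mM Mg acetate. Buffer 50 mM Tris/HCl pH 7.5, 0.1 mM EGTA, 0.1% 2-mercaptoethanol. 10 µM compound, 30 min at 21 °C. P81 filter capture. Residual activity relative to control, duplicates.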
Mitogen-activated protein kinase 14 (Homo sapiens), sequence (Q16539 whole entry): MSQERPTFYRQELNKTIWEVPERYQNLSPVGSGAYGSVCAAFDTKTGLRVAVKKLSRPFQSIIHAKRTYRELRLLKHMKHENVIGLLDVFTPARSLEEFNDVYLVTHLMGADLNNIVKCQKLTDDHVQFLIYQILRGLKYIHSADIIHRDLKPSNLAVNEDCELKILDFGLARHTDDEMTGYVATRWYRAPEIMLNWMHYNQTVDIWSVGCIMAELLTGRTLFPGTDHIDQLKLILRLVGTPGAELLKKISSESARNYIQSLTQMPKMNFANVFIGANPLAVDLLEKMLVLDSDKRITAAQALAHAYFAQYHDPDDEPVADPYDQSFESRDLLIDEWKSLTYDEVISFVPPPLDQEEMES

Each structure is given as a SMILES string.

MAP kinase-interacting serine/threonine-protein kinase 1 (Homo sapiens), sequence (Q9BUB5 whole entry, looked up): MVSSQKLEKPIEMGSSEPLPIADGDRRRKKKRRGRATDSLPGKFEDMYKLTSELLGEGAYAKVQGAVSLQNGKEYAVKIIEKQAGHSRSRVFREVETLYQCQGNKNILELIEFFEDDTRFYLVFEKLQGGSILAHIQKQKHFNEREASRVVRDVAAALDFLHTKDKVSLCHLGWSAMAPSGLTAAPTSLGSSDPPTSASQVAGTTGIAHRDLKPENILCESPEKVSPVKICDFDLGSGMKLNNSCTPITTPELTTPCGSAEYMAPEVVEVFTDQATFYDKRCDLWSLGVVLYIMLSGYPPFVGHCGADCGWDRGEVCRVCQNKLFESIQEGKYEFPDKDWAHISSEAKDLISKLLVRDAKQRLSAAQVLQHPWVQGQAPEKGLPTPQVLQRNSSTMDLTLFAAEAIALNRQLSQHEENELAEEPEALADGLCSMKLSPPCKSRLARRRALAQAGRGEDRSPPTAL

`c1ccc2c(c1)[nH]c1c2ccc2cc[nH]c21`: the Activity in assay [1] amounted to 97%; in assay [2], 83%; in assay [3], 69%; in assay [4] it was 123%; in assay [5], 108%.
As for `O=Cc1c[nH]c2c1ccc1c3ccccc3[nH]c12`, the Activity in assay [1] worked out at 72%; in assay [2], 28%; in assay [3], 27%; in assay [4], 97%; in assay [5] it was 102%.
On the same counts, the results for `O=Cc1c[nH]c2ccc3c4ccccc4[nH]c3c12` are 114%, 87%, 106%, 101% and 108%.
Turning to `c1ccc2c(c1)[nH]c1c3cc[nH]c3ccc21`, the Activity turned out to be 114% in assay [1]; 71% in assay [2]; 101% in assay [3]; 112% in assay [4]; 115% in assay [5].

Source of the values: ChEMBL document CHEMBL1154186, “Synthesis, kinase inhibitory potencies, and in vitro antiproliferative evaluation of new Pim kinase inhibitors” (J Med Chem, 2009).
